Beta cell apopt = beta cell apoptosis inhibition. protection from apoptosis, % (test concentration not listed). AID 435005. INS-1E cytokine-induced death, ATP luminescence, 48 h; percent of positive-control rescue, neutral wells zero. 300,000 tested, 0.8% active;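 active = Every replicate reaches about 75%, or at least half do and their mean reaches it too, limit read from the data; inconclusive = At least half of replicates reach the limit but their mean does not; inactive = Under half of replicates reach the limit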;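 also: higher means more ATP so stronger rescue from cytokine killing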
CSC inhib = cancer stem cell inhibition; cancer stem cell-like cells viability, luminescence; inhibition, % at 7.5 µM; 300,000 tested, 1.1% active; in the data active = inhibition above about 75%; inconclusive = no clear call, values can overlap the other calls; tested in HMLE shEcad cells
Calb FLC = affects C. albicans growth with fluconazole | C. albicans CaCi-2 (fluconazole-resistant clinical isolate) + fluconazole, Alamar Blue growth, 48 h | growth inhibition, % (test concentration not listed) | 300,000 tested, 0.57% active | AID 1979;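 active = growth inhibition above about 58% in most replicates, limit read from the data, passing the limit was not always enough; inconclusive = exactly half the replicates above a set limit; inactive = most replicates below a set limit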;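 also: all wells also contain fluconazole at 8 µg/ml as a sub-toxic cotreatment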
SKKanGAS inh = SKKanGAS growth inhibition | 300,000 tested, 1.3% active | S. pyogenes SKKanGAS, kanamycin growth, BacTiter-Glo, 6 h | inhibition, % at 7.5 µM | AID 1662;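 active = mean replicate score, as percent of positive control median, at least 50; inconclusive = mean below 50 but one replicate at or above 50; inactive = mean and every replicate below 50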;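 also: strain carries kanamycin resistance gene driven by streptokinase promoter and grows in 40 µg/ml kanamycin; loss of luminescence reflects streptokinase promoter inhibition or plain growth inhibition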
Mdm2 MdmX PPI = disrupts the human Mdm2-MdmX interaction. SaOS-2 split-luciferase Mdm2/MdmX complementation, luminescence. inhibition, % at 8 µM. AID 485346. O15151+Q00987. 330,000 tested, 3% active;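 active = inhibition of at least 50% at 8 µM in the primary screen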
T cruzi inh = blocks replication of Trypanosoma cruzi; inhibition, % (concentration not given with the values); T. cruzi beta-gal in NIH3T3, luminescence, 90 h; 300,000 tested, 1.4% active; AID 1885;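 active = mean inhibition across valid replicates above about 55%, limit read from the data; inconclusive = mean below that limit but half or more replicates reach it; inactive = mean below it, under half of replicates reach it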;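 also: signal also drops with host cell toxicity which is not excluded here; higher percent means less beta-gal luminescence so fewer parasites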
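Incubation – ≥90 h infection period, 3 h prior cell attachment · System – NIH/3T3 fibroblasts plus reporter T. cruzi · Doses – compound pinned at 50 nL/well, DMSO · Read-out basis – percent inhibition of parasite-derived β-gal signal · Signal – luminescent β-galactosidase signal after 60 min lysis · Also added – 5000 T. cruzi trypomastigotes/well · Medium – Low-serum DMEM with 2% FBS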
Mdm2-MdmX conf = human Mdm2/MdmX binding inhibition, confirmed. shares compounds with Mdm2 MdmX PPI. luminescent assay. inhibition, % at 8 µM. 10,000 tested, 55% active; in the data active = inhibition above about 40%
Full FLuc ctr = full-length luciferase inhibition in Mdm2/MdmX counter-screen; shares compounds with Mdm2 MdmX PPI; SaOS-2 full-length luciferase counterscreen, luminescence; inhibition, % at 8 µM; 6,200 tested, 77% active; AID 504607;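 active = mean inhibition at 8 µM reaching about 37%, which flags the compound as non-specific, limit read from the data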;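 also: p53-null SaOS-2 cells with luciferase driven by a doxycycline-inducible promoter; compound on cells about two nights before reading with doxycycline added after day one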
Numbers stand for hits; 0 = inactive; ? = inconclusive; - = no result given. Most compounds without a hit are left out; they make up all but 5.7% or so of the library.

SMILES	Beta cell apopt	CSC inhib	Calb FLC	SKKanGAS inh	Mdm2 MdmX PPI	T cruzi inh	Mdm2-MdmX conf	others
Cc1cccc(NC(=O)c2nc[nH]c2C(=O)NCCCCNC(=O)c2[nH]cnc2C(=O)Nc2cccc(C)c2)c1	0	0	-	-	74.9	-	0
CCCN(CC1CC1)C(=S)Nc1ccccc1F	0	0	0	0	0	0	-
CC(=O)Nc1ccc(S(=O)(=O)Oc2ccc3c(c2)C(C)=CC(C)(C)N3)cc1	0	0	0	0	98.1	0	78.9	Full FLuc ctr=0
O=C(Oc1ccccc1C(=O)Oc1ccccc1)c1cccnc1	0	0	0	0	52	0	0
O=C(C#Cc1ccccc1)c1ccc([N+](=O)[O-])cc1	-	-	0	0	97	0	82	Full FLuc ctr=58
O=C(Oc1c(CN2CCOCC2)cc(Cl)c2cccnc12)c1ccccc1Br	97	0	87	0	52	0	0
COC(=O)[C@@]1(Cc2ccccc2)[C@H]2C(=O)N(Cc3ccccc3)C(=O)[C@H]2[C@H]2CN=C(SCc3ccc(C#N)cc3)N21	-	-	-	-	90.9	-	94.7	Full FLuc ctr=0
CC1CCCC(NC(=O)COC(=O)/C=C/c2ccc([N+](=O)[O-])cc2)C1C (stereo not given)	0	0	-	-	0	-	-
CCCCc1cc(=O)oc2cc(C)cc(OCC(=O)N3C[C@H]4C[C@@H](C3)c3cccc(=O)n3C4)c12	0	0	0	0	0	0	-
C/C(Cn1cnc([N+](=O)[O-])n1)=N\NC(=O)c1ccc(Br)cc1	0	0	0	0	0	0	-
C/C(NC(=O)c1ccccc1F)=C1\C(=O)C[C@@H]2[C@H]1C2(C)C	0	0	0	0	0	0	-
Cc1ccc(C)c(Sc2ccc(NC(=O)CCN3C(=O)NC4(CCCC4)C3=O)cc2)c1	0	-	-	-	0	-	-
CCCCc1nc2cc(C(=O)N3CCCCC3CCNC(C)=O)ccc2o1 (stereo not given)	0	0	0	0	0	0	-
O=C(Nc1ccccc1Cl)N1CCN(c2ccc3nnc(-c4ccccc4)n3n2)CC1	0	0	0	0	0	0	-
NC(=O)COc1ccc(C(=O)/C=C2/C(=O)Nc3ccccc32)cc1	-	-	0	0	0	0	-
Cc1ccc(CNc2nc(-c3cccnc3)nc3ccccc23)cc1	0	0	0	0	0	?	-
COc1cccc(-c2ccc(C#N)c(OC(=O)c3c(Cl)cccc3Cl)n2)c1	0	77	0	0	83	0	0
COc1ccc(N2CCN(C3CCCN(C(=O)CCN4CCCCO4)C3)CC2)cc1 (stereo not given)	-	-	0	0	0	0	-
Cc1ccc(C#N)c(SCc2nnc(-c3ccc(Cl)cc3)o2)n1	0	0	0	0	88.1	0	92.5	Full FLuc ctr=57.4
CCOc1cc(/C=C2\CN(C)C/C(=C\c3ccc(O)c(OCC)c3)C2=O)ccc1O	0	105	0	0	100	62	100	Full FLuc ctr=0
Cc1nn(Cc2c(F)c(F)c(F)c(F)c2F)c(C)c1NC(=O)c1cccc(COc2ccccc2Cl)c1	0	0	0	0	0	0	-
CC(=O)N1CCN(c2ccc(NC(=O)c3ccc([N+](=O)[O-])o3)cc2Cl)CC1	0	0	0	0	69	0	68	Full FLuc ctr=0
CSCC(C)N1CCC(CCC(=O)NC2CC2)CC1 (stereo not given)	0	0	0	0	0	0	-
Cc1ccc(C23CC4CC(CC(C(=O)NC(C(=O)O)C(C)C)(C4)C2)C3)cc1 (stereo not given)	0	0	0	0	0	0	-
O=C(CCCN1C(=O)/C(=C\c2ccccc2)SC1=S)N1CCOCC1	0	0	-	-	51	-	0
SMILES	Beta cell apopt	CSC inhib	Calb FLC	SKKanGAS inh	Mdm2 MdmX PPI	T cruzi inh	Mdm2-MdmX conf	others
Cc1ccc(/C=C2\CCC3=C2OC(N)=C(C#N)C3c2ccc(C)cc2)cc1 (stereo not given)	0	0	0	0	0	0	-
CCc1ccc2[nH]c(=O)c(CN(Cc3ccc4c(c3)OCO4)Cc3nnnn3C3CCCC3)cc2c1	0	0	0	0	64	0	0
C=CCn1c(SCc2c(C)noc2C)nc2sc(C)c(C)c2c1=O	0	0	0	0	56	0	60	Full FLuc ctr=49
CCOc1ccc(-c2cc(C(=O)NCCCn3ccnc3)c3cc(Br)ccc3n2)cc1	108.2	0	0	0	100.4	0	0
CC(C)(C)C(=O)/C=c1\s/c(=C\c2ccc(-c3ccc([N+](=O)[O-])cc3)o2)c(=O)n1CC(=O)NC(N)=O	0	0	0	0	68	0	58	Full FLuc ctr=54
CC(C)(O)C#Cc1ccc([C@@H]2C[C@H]3CN(c4ccccc4)C(=O)[C@]34CCCN24)s1	0	0	0	0	64	0	41	Full FLuc ctr=60
CCCN1CCN(C(=O)C2CCN(c3nnc(C)c4c(C)n(-c5ccc(C)cc5)nc34)CC2)CC1	0	0	0	0	0	0	-
CCOc1ccc(NC(=O)c2ccc(NC(=O)CSc3nc4ccccc4c(=O)[nH]3)cc2)cc1	0	0	0	0	55.7	0	0
C=CCn1c(O)c(N=NC(=O)OCC)c2ccccc21	0	0	0	0	0	0	-
COc1cc(C(C)=O)ccc1O	0	0	-	0	0	0	-
COCCSc1ccccc1C(=O)Nc1ccc(Cl)cc1	0	0	0	0	0	0	-
COc1ccc(OCC(O)Cn2c(=N)n(CCN3CCCCC3)c3ccccc32)cc1 (stereo not given)	0	0	-	-	53	-	41	Full FLuc ctr=77
CCc1cc2c(N=Nc3c(O)[nH]c4ccccc34)ncnc2s1	0	-	0	0	0	0	-
O=C(c1ccco1)N1CCN(C(=O)C2CCCc3c2[nH]c2ccc(Cl)cc32)CC1 (stereo not given)	0	0	0	0	86	0	67	Full FLuc ctr=0
Cc1ccc(/C=C/C(=O)OCC(=O)NC(=O)NCc2ccco2)cc1	0	0	-	-	0	-	-
COc1ccc(CC(=O)Oc2ccc(C)cc2Br)cc1OC	-	-	0	0	0	0	-
Oc1c(Br)cc(Br)cc1/C=N/n1c(-c2ccccc2)n[nH]c1=S	0	0	0	0	0	0	-
Cc1cccc(Nc2nc(N)nc(CCl)n2)c1C	0	0	0	0	100.3	0	100.1	Full FLuc ctr=60.3
S=C(Nc1ccccc1Cl)N(Cc1ccccc1)Cc1ccccn1	0	0	0	0	0	0	-
C=CCOc1ccc(/C=C2\SC(N3CCCCC3)=NC2=O)cc1	0	0	0	0	0	0	-
CC(Nc1nc(-c2ccccc2)nc2ccccc12)c1ccccc1 (stereo not given)	0	?	0	0	0	0	-
C=CCOc1ccc(C(=O)/C=C2/C(=O)Nc3ccccc32)cc1	0	0	0	0	52	0	0
COc1ccc(-c2cc3nc(CCl)[nH]c(=O)c3s2)cc1	0	0	0	?	95	0	0
COCCN(Cc1nc2ccccc2c(=O)[nH]1)C(=O)COc1ccccc1-c1ccccc1	-	-	-	-	53	-	43	Full FLuc ctr=86

Screens: PubChem, several laboratories
